According to ChEMBL document CHEMBL3860059, “Design, Synthesis, and Biological Evaluation of First-in-Class Dual Acting Histone Deacetylases (HDACs) and Phosphodiesterase 5 (PDE5) Inhibitors for the Treatment of Alzheimer's Disease” (J Med Chem, 2016):

Columns and labels:
[1] = molecular target: Histone deacetylase 1 (Homo sapiens, UniProt Q13547); assay: Inhibition of full length recombinant human C-terminal His/Flag-tagged HDAC1 expressed in baculovirus infected Sf9 cells using fluorogenic HDAC substrate after 30 mins by fluorescence analysis
Summary of the method: (§1)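 Full-length human recombinant HDAC1 (0.4 μg/mL final), HDAC2 (1.5 μg/mL), HDAC3/NCOR2 (0.1 μg/mL) or HDAC6 (3.6 μg/mL) with 10 μM fluorogenic acetyl-lysine substrate and 0.1 mg/mL BSA, 1% DMSO, 30 min at 37 °C; lysine developer 20 min at room temperature; fluorescence ex 355/em 460 nm. Vehicle = positive control, no enzyme = negative; IC50 from curve fit.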

[2] = Cytotoxicity against mouse primary glial cells assessed as reduction in cell viability after 72 hrs by luminescence based ATPlite assay; assay type: toxicity; settings: read-out: LC50
Summary of the method: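 Primary neuron/glia cultures from embryonic mouse brain were grown 5 days at 37 °C (5% CO2) to allow neuron formation. Compounds were then added at final 0–100 μM in 1% DMSO for 72 h. Cellular ATP was read by luminescence after 10 min with reagent at room temperature.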

[3] = Selectivity ratio of pIC50 for full length recombinant human N-terminal GST tagged HDAC6 expressed in baculovirus infected Sf9 cells to pIC50 for full length recombinant human C-terminal His/Flag-tagged HDAC1 expressed in baculovirus infected Sf9 cells
[4] = Passive membrane permeability of the compound at 50 uM after 18 hrs by PAMPA; assay type: ADME; settings: read-out: Peff
Summary of the method: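 PAMPA: 50 μM donor solution in PBS/EtOH 70:30 over PVDF membrane precoated with PBL/dodecane (20 mg/mL); PBS/EtOH acceptor; 18 h at 20 °C without shaking; duplicates; donor and acceptor concentrations by UV absorbance corrected against vehicle.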

[5] = molecular target: cGMP-specific 3',5'-cyclic phosphodiesterase (Homo sapiens, UniProt O76074); assay: Inhibition of full length recombinant human N-terminal GST-tagged PDE5A1 expressed in baculovirus infected Sf9 cells using cGMP as substrate after 30 mins by HTRF assay
[6] = molecular target: Histone deacetylase 3/Nuclear receptor corepressor 2 (HDAC3/NCoR2) (Homo sapiens, UniProt O15379); assay: Inhibition of full length recombinant human C-terminal His-tagged HDAC3/N-terminal GST-tagged NCOR2 (395 to 489 residues) expressed in baculovirus infected Sf9 cells using fluorogenic HDAC substrate after 30 mins by fluorescence analysis
[7] = Selectivity ratio of pLC50 for mouse primary glial cells to pLC50 for human THLE2 cells; assay type: ADME, cell-based; settings: mouse primary glial cells versus THLE2 cells
[8] = molecular target: T1, Protein deacetylase HDAC6 (Homo sapiens, UniProt Q9UBN7); assay: Inhibition of full length recombinant human N-terminal GST tagged HDAC6 expressed in baculovirus infected Sf9 cells using fluorogenic HDAC substrate after 30 mins by fluorescence analysis; summary of the method: as §1
T1 sequence (Q9UBN7 whole entry): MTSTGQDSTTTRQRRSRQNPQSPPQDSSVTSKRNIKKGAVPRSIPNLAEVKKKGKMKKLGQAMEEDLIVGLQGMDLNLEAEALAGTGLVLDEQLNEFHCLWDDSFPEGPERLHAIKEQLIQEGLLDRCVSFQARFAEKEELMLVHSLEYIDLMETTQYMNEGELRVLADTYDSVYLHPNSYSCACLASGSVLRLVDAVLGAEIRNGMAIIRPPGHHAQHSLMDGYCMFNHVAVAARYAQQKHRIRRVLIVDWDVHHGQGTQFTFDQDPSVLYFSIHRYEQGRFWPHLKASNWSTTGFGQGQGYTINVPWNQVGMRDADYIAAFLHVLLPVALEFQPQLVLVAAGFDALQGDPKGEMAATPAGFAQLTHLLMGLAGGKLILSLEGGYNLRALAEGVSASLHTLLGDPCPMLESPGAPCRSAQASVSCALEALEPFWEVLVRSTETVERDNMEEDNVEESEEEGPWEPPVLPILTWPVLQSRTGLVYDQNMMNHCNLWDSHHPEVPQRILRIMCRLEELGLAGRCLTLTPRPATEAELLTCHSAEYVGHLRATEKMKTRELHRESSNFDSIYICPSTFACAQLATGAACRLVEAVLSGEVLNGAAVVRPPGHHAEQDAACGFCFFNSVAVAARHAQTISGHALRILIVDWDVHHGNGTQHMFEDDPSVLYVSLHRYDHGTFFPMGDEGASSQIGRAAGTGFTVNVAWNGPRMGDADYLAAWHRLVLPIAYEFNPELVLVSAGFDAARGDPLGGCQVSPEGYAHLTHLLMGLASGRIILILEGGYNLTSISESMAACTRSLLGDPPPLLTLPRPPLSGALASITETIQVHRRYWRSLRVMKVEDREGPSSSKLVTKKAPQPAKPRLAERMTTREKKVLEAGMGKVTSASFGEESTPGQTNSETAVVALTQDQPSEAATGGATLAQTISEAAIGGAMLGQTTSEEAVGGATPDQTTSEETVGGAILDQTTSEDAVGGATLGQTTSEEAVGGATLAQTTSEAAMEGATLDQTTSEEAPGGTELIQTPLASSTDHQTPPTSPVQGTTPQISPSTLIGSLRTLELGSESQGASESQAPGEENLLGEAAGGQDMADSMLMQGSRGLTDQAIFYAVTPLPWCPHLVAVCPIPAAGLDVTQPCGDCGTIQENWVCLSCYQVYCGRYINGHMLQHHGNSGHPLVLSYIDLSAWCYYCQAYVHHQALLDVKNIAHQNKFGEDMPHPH

[9] = Cytotoxicity against human THLE2 cells assessed as reduction in cell viability after 72 hrs by ATP Vialight assay; assay type: toxicity, cell-based, THLE-2; settings: read-out: LC50
Summary of the method: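 Immortalized human liver THLE-2 cells in BEGM with 0.7 μg/mL phosphoethanolamine, 0.5 ng/mL EGF, antibiotics and 10% FBS, seeded at 10,000 cells/well and left 24 h at 37 °C. Compounds were added at final 0–100 μM in 1% DMSO for 72 h. Cellular ATP was read by luminescence after 45 min lysis.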

[10] = molecular target: Histone deacetylase 2 (Homo sapiens, UniProt Q92769); assay: Inhibition of full length recombinant human C-terminal His-tagged HDAC2 expressed in baculovirus infected Sf9 cells using fluorogenic HDAC substrate after 30 mins by fluorescence analysis; summary of the method: as §1
[11] = Lipophilicity, log D of the compound at pH 7.4; assay type: physicochemical; settings: buffer
[12] = Selectivity ratio of pIC50 for full length recombinant human C-terminal His/Flag-tagged HDAC1 expressed in baculovirus infected Sf9 cells to pIC50 for full length recombinant human N-terminal GST tagged HDAC6 expressed in baculovirus infected Sf9 cells
[13] = Dissociation constant, pKa of the compound; assay type: physicochemical

Histone deacetylase 3/Nuclear receptor corepressor 2 (HDAC3/NCoR2), sequence (O15379 whole entry, the tested form may be a part): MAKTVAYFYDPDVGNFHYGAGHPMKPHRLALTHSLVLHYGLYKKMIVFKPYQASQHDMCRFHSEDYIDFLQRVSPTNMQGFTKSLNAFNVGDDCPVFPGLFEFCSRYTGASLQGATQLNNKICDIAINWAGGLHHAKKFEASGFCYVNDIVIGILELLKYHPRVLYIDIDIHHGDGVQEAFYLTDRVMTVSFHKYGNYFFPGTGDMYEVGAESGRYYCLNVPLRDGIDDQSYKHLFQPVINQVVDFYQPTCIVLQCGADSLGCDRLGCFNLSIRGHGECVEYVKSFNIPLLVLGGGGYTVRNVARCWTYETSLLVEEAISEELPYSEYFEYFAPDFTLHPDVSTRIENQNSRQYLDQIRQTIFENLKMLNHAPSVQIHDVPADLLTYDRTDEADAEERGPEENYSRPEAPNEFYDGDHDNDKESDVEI
Histone deacetylase 3/Nuclear receptor corepressor 2 (HDAC3/NCoR2), sequence (Q9Y618 whole entry, further chain, the tested form may be a part): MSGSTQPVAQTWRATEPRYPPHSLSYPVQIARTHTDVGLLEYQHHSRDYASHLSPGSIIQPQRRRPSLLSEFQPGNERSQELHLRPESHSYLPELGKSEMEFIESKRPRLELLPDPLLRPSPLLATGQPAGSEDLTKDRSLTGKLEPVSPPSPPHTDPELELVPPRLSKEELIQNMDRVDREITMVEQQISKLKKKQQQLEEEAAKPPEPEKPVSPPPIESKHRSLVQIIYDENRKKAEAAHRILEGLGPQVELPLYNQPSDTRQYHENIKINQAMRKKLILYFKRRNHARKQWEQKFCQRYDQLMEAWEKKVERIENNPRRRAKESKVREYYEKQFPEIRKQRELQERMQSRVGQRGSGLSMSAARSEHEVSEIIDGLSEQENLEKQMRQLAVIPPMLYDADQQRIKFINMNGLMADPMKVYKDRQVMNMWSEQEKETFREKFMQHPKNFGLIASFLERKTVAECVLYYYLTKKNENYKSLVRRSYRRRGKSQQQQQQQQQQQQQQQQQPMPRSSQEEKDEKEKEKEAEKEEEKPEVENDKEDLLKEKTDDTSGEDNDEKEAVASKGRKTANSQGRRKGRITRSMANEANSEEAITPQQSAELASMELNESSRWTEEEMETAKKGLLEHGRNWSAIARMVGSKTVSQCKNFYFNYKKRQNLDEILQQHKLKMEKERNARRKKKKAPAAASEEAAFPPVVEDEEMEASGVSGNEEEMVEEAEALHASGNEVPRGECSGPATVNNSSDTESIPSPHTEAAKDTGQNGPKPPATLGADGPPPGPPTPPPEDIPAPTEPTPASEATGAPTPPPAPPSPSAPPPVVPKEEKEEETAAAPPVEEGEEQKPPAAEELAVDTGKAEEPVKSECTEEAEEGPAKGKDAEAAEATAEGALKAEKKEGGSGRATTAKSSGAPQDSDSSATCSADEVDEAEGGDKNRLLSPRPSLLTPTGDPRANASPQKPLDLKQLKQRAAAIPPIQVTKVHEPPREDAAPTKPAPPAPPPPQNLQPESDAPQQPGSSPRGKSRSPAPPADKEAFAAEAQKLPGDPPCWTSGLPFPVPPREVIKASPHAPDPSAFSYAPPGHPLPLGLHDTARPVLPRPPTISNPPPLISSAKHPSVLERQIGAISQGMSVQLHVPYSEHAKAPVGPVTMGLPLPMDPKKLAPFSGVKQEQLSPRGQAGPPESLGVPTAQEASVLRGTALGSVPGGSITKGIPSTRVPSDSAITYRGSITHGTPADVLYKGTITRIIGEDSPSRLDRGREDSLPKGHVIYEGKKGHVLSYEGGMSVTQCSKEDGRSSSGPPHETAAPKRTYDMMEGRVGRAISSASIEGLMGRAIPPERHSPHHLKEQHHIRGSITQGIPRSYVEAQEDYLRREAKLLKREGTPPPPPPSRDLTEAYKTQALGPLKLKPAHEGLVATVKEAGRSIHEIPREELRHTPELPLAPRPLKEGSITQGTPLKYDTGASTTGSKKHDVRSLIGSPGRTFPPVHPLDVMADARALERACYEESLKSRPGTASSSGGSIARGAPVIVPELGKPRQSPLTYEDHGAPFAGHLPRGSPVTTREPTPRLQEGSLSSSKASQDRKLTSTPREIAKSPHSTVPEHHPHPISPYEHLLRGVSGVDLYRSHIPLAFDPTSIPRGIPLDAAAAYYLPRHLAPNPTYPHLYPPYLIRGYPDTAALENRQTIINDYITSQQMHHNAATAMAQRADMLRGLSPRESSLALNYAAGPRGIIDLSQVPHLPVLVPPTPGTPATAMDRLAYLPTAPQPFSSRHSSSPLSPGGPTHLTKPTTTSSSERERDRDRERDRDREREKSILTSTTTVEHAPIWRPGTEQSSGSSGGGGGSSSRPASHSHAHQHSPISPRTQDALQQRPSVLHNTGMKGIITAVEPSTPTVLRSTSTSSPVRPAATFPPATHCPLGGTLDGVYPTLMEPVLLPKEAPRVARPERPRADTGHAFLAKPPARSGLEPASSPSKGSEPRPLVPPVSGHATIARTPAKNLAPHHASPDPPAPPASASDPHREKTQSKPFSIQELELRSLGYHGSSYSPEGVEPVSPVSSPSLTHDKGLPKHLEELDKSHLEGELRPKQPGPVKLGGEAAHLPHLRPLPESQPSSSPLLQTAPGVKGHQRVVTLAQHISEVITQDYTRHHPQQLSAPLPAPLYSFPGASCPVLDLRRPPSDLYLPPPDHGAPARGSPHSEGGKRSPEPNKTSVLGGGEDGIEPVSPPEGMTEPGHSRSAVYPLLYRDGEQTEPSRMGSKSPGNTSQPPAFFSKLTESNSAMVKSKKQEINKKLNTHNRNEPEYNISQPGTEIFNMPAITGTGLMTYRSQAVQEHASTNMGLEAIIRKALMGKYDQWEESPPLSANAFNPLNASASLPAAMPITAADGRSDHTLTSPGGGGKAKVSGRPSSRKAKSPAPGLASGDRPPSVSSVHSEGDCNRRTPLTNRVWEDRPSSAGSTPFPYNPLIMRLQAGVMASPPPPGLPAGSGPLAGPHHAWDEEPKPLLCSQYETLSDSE
Histone deacetylase 1, sequence (Q13547 whole entry): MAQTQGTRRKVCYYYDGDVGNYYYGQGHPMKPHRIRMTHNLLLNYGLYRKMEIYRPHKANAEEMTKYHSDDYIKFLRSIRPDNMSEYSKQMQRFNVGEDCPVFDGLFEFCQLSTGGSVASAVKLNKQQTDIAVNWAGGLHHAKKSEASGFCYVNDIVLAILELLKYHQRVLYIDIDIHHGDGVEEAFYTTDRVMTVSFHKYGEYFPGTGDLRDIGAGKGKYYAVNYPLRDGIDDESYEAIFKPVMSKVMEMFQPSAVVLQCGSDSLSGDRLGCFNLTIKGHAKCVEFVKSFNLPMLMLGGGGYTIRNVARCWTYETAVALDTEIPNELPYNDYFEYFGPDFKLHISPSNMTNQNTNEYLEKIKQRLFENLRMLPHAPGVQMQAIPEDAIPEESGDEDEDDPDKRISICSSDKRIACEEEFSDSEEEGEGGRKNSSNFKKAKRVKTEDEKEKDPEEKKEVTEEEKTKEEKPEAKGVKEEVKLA
Histone deacetylase 2, sequence (Q92769 whole entry): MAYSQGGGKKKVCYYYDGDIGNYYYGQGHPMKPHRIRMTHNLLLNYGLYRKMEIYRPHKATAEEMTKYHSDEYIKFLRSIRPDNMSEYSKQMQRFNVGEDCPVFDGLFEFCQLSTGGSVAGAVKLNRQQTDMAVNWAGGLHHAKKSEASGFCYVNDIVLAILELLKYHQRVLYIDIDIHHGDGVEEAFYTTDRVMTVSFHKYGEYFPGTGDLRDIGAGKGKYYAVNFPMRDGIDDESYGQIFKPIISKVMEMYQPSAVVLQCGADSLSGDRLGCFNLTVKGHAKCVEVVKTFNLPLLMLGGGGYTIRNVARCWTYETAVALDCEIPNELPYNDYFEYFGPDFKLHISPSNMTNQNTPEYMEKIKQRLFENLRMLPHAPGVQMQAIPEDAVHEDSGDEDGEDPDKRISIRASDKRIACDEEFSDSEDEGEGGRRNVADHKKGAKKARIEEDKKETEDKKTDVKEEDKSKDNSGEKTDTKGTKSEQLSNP

CCCc1nn(C)c2c(=O)[nH]c(-c3cc(S(=O)(=O)N4CCN(c5ncc(C(=O)NO)cn5)CC4)ccc3OCC)nc12
IC50 [1]: 8 nM | CC50 at 72 h [2]: 2150 nM | Ratio pIC50 [3]: > 1 | Papp at 18 h, 50 µM [4]: 0.72 ×10⁻⁶ cm/s | IC50 [5]: 3 nM | IC50 [6]: 36 nM | selectivity ratio [7]: < 0.4 | IC50 [8]: 268 nM | CC50 at 72 h [9]: 1460 nM | IC50 [10]: 117 nM

CN1CC(=O)N2[C@H](c3ccc4c(c3)OCO4)c3[nH]c4ccccc4c3C[C@@H]2C1=O
CC50 at 72 h [2]: 110000 nM | Papp at 18 h, 50 µM [4]: 2.68 ×10⁻⁶ cm/s | CC50 at 72 h [9]: 60300 nM

O=C(CCCCCCC(=O)Nc1ccccc1)NO [VORINOSTAT]
CC50 at 72 h [2]: 4910 nM | Papp at 18 h, 50 µM [4]: 0.23 ×10⁻⁶ cm/s | CC50 at 72 h [9]: 3590 nM | logD [11]: 2

CCCc1nn(C)c2c(=O)[nH]c(-c3cc(S(=O)(=O)NC4CCN(c5ncc(C(=O)NO)cn5)CC4)ccc3OCC)nc12
IC50 [1]: 57 nM | CC50 at 72 h [2]: 4950 nM | Papp at 18 h, 50 µM [4]: 0.1 ×10⁻⁶ cm/s | IC50 [5]: 0.6 nM | IC50 [6]: 54 nM | selectivity ratio [7]: < 0.4 | IC50 [8]: 59 nM | CC50 at 72 h [9]: 11900 nM | IC50 [10]: 341 nM

CCCc1nn(C)c2c(=O)[nH]c(-c3cc(S(=O)(=O)N4CCN(Cc5ccc(/C=C/C(=O)NO)cc5)CC4)ccc3OCC)nc12
IC50 [1]: 1340 nM | IC50 [5]: 2 nM | IC50 [8]: 89 nM | Ratio pIC50 [12]: > 1 | IC50 [10]: 6970 nM

CCCc1nn(C)c2c(=O)[nH]c(-c3cc(CC4CCN(c5ccc(C(=O)NO)cc5)CC4)ccc3OCC)nc12
IC50 [1]: > 20000 nM | IC50 [5]: 121 nM | IC50 [8]: > 20000 nM | pKa [13]: 8.73 | IC50 [10]: > 20000 nM

CCCc1nn(C)c2c(=O)[nH]c(-c3cc(N4CCC(CC(=O)NO)CC4)ccc3OCC)nc12
IC50 [1]: 5860 nM | CC50 at 72 h [2]: > 100000 nM | Papp at 18 h, 50 µM [4]: 0.49 ×10⁻⁶ cm/s | IC50 [5]: 65 nM | selectivity ratio [7]: < 0.4 | IC50 [8]: 1090 nM | CC50 at 72 h [9]: 88700 nM | IC50 [10]: > 20000 nM

CCCc1nn(C)c2c(=O)[nH]c(-c3cc(CC4CCN(c5ncc(C(=O)NO)cn5)CC4)ccc3OCC)nc12
IC50 [1]: 63 nM | Ratio pIC50 [3]: 1.4 | Papp at 18 h, 50 µM [4]: 0.41 ×10⁻⁶ cm/s | IC50 [5]: 7 nM | IC50 [6]: 51 nM | selectivity ratio [7]: < 0.4 | IC50 [8]: 1250 nM | pKa [13]: 7.85 | IC50 [10]: 335 nM

CCCc1nn(C)c2c(=O)[nH]c(-c3cc(C4CC(C(=O)NO)C4)ccc3OCC)nc12 (stereo not drawn)
IC50 [1]: 554 nM | Papp at 18 h, 50 µM [4]: 1.37 ×10⁻⁶ cm/s | IC50 [5]: 17 nM | selectivity ratio [7]: < 0.4 | IC50 [8]: 130 nM | Ratio pIC50 [12]: > 0.6 | IC50 [10]: 1860 nM

CCCc1nn(C)c2c(=O)[nH]c(-c3cc(CC4CCN(c5ccc(C(=O)NO)cn5)CC4)ccc3OCC)nc12
IC50 [1]: 1880 nM | IC50 [5]: 57 nM | IC50 [8]: 395 nM | pKa [13]: 8.29 | IC50 [10]: 6430 nM

CCCc1nn(C)c2c(=O)[nH]c(-c3cc(S(=O)(=O)Nc4ccc(/C=C/C(=O)NO)cc4)ccc3OCC)nc12
IC50 [1]: 356 nM | CC50 at 72 h [2]: 30300 nM | Papp at 18 h, 50 µM [4]: 0.23 ×10⁻⁶ cm/s | IC50 [5]: 1 nM | selectivity ratio [7]: < 0.4 | IC50 [8]: 84 nM | CC50 at 72 h [9]: 27400 nM | IC50 [10]: 1310 nM
